In data set [1] the target is T1, Free fatty acid receptor 1 (Homo sapiens, UniProt O14842). Briefly: Displacement of 3-[4-({2',6'-dimethyl-6-[(4-[3H])phenylmethoxy]biphenyl-3-yl}methoxy)phenyl] propanoic acid from human GPR40 receptor expressed in CHO cell membrane after 90 mins by liquid scintillation counting in the presence of 0.2% BSA. The data set is classed as cell membranes. In outline: (§1)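 Membranes from CHO lines stably expressing human or rat GPR40, buffer 25 mmol/L Tris-HCl pH 7.5, 5 mmol/L EDTA, protease inhibitors, 0.05% CHAPS, 0.2% fatty-acid-free BSA. Tritiated ligand at 2 or 6 nmol/L with graded test compound, 90 min room temperature, GF/C filtration, scintillation counting. Nonspecific binding: 10 μmol/L unlabeled ligand. IC50 by nonlinear regression, Ki = IC50/(1+[L]/Kd).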

The target in data set [2] is T1, Free fatty acid receptor 1. Briefly: Agonist activity at human GPR40 receptor expressed in CHO cells assessed as increase in intracellular calcium level for 90 secs by FLIPR assay in the presence of 0.1% BSA. The format is functional, cell-based. In outline:
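CHO dhfr cells stably expressing human GPR40 plated overnight, loaded 60 min at 37 °C with Fluo 4 AM (2.5 μg/mL), 2.5 mmol/L probenecid, 0.1% fatty acid-free BSA. Ca2+ rise after compound addition read 90 s; response scaled between vehicle (0%) and 10 μM γ-linolenic acid (100%).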

A short description of data set [3]: Lipophilicity, log D of the compound by RP-HPLC analysis. The format is physicochemical.
Data set [4] concerns the target Free fatty acid receptor 1 (Rattus norvegicus, UniProt Q8K3T4). Kind of data set: Displacement of 3-[4-({2',6'-dimethyl-6-[(4-[3H])phenylmethoxy]biphenyl-3-yl}methoxy)phenyl] propanoic acid from rat GPR40 receptor expressed in CHO cell membrane after 90 mins by liquid scintillation counting in the presence of 0.2% BSA. The format is cell membranes. In a few lines: as §1

A short description of data set [5]: Metabolic stability in rat hepatic microsomes. The data set is classed as ADME. The following applies: liver microsomes, read-out: Stability. For orientation: Microsomes from liver hold many membrane-bound enzymes, among them those of drug oxidation.
The nature of data set [6]: Metabolic stability in human hepatic microsomes. The data set is classed as ADME. Conditions: liver microsomes, read-out: Stability.
The test system of data set [7] is HepG2. Briefly: Induction of apoptosis in human HepG2 cells assessed as caspase 3/7 activity at 10 uM after 24 hrs by caspase Glo assay relative to staurosporine. The format is cell-based. The following applies: hepg2, 24 h. In outline: (§2)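 HepG2 cells seeded 2 × 10^4/well, treated 1 day in DMEM with 0.5% FBS, 2 mM L-glutamine, 1 mM pyruvate. Caspase-Glo 3/7 luminescence; activity = (compound − 1% DMSO)/(30 μM staurosporine − 1% DMSO) ×100, n = 3.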

Data set [8] is described as follows: Cytotoxicity against human HepG2 cells assessed as intracellular ATP level at 10 uM after 24 hrs by ATPlite assay relative to control. The data set is classed as cell-based. The following applies: read-out: Activity. In outline:
(§3)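 HepG2 cells seeded 2 × 10^4/well, treated 1 day in DMEM with 0.5% FBS, 2 mM L-glutamine, 1 mM pyruvate. ATP measured by ATPlite luminescence; % of 1% DMSO control (RLU ratio ×100), n = 3.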

A short description of data set [9]: Cytotoxicity against human HepG2 cells assessed as intracellular ATP level at 30 uM after 24 hrs by ATPlite assay relative to control. The format is cell-based. Conditions: read-out: Activity. In a few lines:
as §3

Data set [10] relates to HepG2. Briefly: Induction of apoptosis in human HepG2 cells assessed as caspase 3/7 activity at 30 uM after 24 hrs by caspase Glo assay relative to staurosporine. The data set is classed as cell-based. The following applies: hepg2, 24 h. In a few lines: as §2

T1 sequence (O14842 whole entry): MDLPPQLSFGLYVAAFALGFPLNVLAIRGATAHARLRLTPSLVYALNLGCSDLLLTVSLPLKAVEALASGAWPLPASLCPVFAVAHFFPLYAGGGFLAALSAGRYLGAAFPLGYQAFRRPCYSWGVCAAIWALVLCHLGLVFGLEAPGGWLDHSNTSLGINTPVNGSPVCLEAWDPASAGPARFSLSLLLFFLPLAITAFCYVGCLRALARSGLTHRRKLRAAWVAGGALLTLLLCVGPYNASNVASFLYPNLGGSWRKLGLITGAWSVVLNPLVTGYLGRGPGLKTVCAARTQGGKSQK
Chain of Free fatty acid receptor 1 (Rattus norvegicus, UniProt Q8K3T4) (Q8K3T4 whole entry): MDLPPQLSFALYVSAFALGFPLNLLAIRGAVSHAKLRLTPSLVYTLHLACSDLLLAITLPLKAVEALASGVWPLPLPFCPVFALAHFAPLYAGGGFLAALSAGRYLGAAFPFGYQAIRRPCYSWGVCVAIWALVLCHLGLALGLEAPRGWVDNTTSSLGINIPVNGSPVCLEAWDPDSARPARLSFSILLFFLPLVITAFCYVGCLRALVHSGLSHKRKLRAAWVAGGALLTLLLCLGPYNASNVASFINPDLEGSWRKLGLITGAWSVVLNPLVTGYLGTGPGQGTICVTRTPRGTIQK

A word on the Ki: it is the equilibrium dissociation constant of an inhibitor or competing ligand from its target. One may read the EC50 as the concentration giving half of the maximal effect. One may read the logD as the decadic logarithm of the distribution of all forms, ionised or not, between an organic phase and buffer at a given pH. A low value points to lower lipophilicity. As for `COc1ccc(COc2ccc(CCC(=O)O)cc2)cc1-c1c(C)cccc1C`, the Ki in data set [1] came to 47 nM; in [4] it was 87 nM. In addition, in [2], the EC50 came out at 20 nM. Further, the logD in [3] was 3.38.
Take `Cc1cccc(C)c1-c1cccc(COc2ccc(CCC(=O)O)cc2)c1`: the Ki in [1] was 46 nM; in data set [4] it was 27 nM. Further, in [2], the EC50 was found to be 22 nM. In addition, the logD in data set [3] stood at 4.04. Moreover, the microsomal CLint is 34 µL/min/mg in data set [5] and 28 µL/min/mg in [6].
As for `Cc1cc(OCc2ccccc2)cc(C)c1-c1cccc(COc2ccc(CCC(=O)O)cc2)c1`, the Ki in data set [1] came out at 15 nM; in data set [4], 6.7 nM. Besides, the EC50 in data set [2] came to 14 nM. This molecule also yielded a logD in data set [3] of 5.08.
`Cc1cccc(C)c1-c1cccc(COc2ccc(CCC(=O)O)c(F)c2)c1`: the results for the microsomal CLint in [5] and in data set [6] were 39 µL/min/mg and 69 µL/min/mg, respectively. Besides, the Ki in data set [4] worked out at 36 nM.
For `CCOCCOc1cc(C)c(-c2cccc(COc3ccc(CCC(=O)O)cc3)c2)c(C)c1`, the Ki turned out to be 23 nM in data set [1] and 10 nM in data set [4]. The EC50 in data set [2] stood at 13 nM. Moreover, the logD in [3] is 3.89.
Turning to `Cc1cc(OC2CCOCC2)cc(C)c1-c1cccc(COc2ccc(CCC(=O)O)c(F)c2)c1`, the Ki in data set [1] was found to be 20 nM; in [4] it was 6.7 nM. In addition, the Activity in the data set with HepG2 [7] was determined as 0.9%; in the data set with HepG2 [10], 42.8%. Besides, the EC50 in [2] is 23 nM. Besides, the viability at 24 h, 10 µM in data set [8] turned out to be 60.3%. Moreover, the logD in data set [3] amounted to 4.1. Besides, the viability at 24 h, 30 µM in data set [9] amounted to 38.1%.
With `CCOCCOc1cc(C)c(-c2cccc(CNc3ccc(CCC(=O)O)c(F)c3)c2)c(C)c1.Cl`, the inhibition constant Ki stood at 18 nM in data set [1] and 6.2 nM in [4]. Further, the Activity with HepG2 [7] is reported as 5.3%; in the data set with HepG2 [10] it was 1.2%. Further, the EC50 in data set [2] is 26 nM. The viability at 24 h, 10 µM in [8] is 9.9%. The logD in data set [3] stood at 3.49. Moreover, the viability at 24 h, 30 µM in data set [9] was determined as 48.5%.
On to `Cc1cc(OC2CCS(=O)(=O)CC2)cc(C)c1-c1cccc(CNc2ccc(CCC(=O)O)c(F)c2)c1`, for which the Ki in [1] stood at 18 nM; in [4], 5.1 nM. Besides, the results for the Activity with HepG2 [7] and in the data set on HepG2 [10] were -0.5% and -0.7%, respectively. Further, the EC50 in data set [2] was 23 nM. In data set [8], the viability at 24 h, 10 µM was determined as 78.8%. In addition, the logD in data set [3] came out at 2.44. In addition, the viability at 24 h, 30 µM in [9] worked out at 60.7%.
For the molecule `Cc1cc(OCC2CC2)cc(C)c1-c1cccc(COc2ccc(CCC(=O)O)cc2)c1`, the Ki in [1] is 16 nM; in data set [4] it was 5.6 nM. Also, the EC50 in data set [2] came to 15 nM. The logD in data set [3] was 4.61.
In the case of `CCS(=O)(=O)CCOc1cc(C)c(-c2cccc(COc3ccc(CCC(=O)O)c(F)c3)c2)c(C)c1`, the Ki in [1] amounted to 15 nM; in data set [4], 4.2 nM. Further, the values for the Activity in the data set with HepG2 [7] and in the data set with HepG2 [10] were -1.1% and 17.7%, respectively. The EC50 in data set [2] came out at 25 nM. For the same molecule, in data set [8], the viability at 24 h, 10 µM stood at 79.8%. The same molecule yielded a logD in data set [3] of 3.02. Moreover, the microsomal CLint in [5] was determined as 10 µL/min/mg; in data set [6], 6 µL/min/mg. Further, the viability at 24 h, 30 µM in [9] is 32.5%.
For `COc1ccc(-c2c(C)cccc2C)cc1COc1ccc(CCC(=O)O)cc1`, the Ki in data set [1] turned out to be 520 nM; in data set [4], 10000 nM. The same molecule registered a logD in data set [3] of 4.04.
In the case of `COc1cc(C)c(-c2cccc(COc3ccc(CCC(=O)O)cc3)c2)c(C)c1`, the figures for the Ki in data set [1] and in data set [4] were 25 nM and 6.2 nM, respectively. For the same molecule, the EC50 in data set [2] amounted to 12 nM. Moreover, in [3], the logD stood at 3.83.
On the same counts, the results for `Cc1cccc(C)c1-c1cccc(COc2ccc(CCC(=O)O)cc2)c1C` are 58 nM, 30 nM, 40 nM and 4.22.
Turning to `CCOCCOc1cc(C)c(-c2cccc(COc3ccc(CCC(=O)O)c(F)c3)c2)c(C)c1`, the figures for the Ki in data set [1] and in [4] were 12 nM and 4.5 nM, respectively. In addition, the EC50 in data set [2] worked out at 4.5 nM. The logD in [3] was 4.14. The microsomal CLint in data set [6] was determined as 8 µL/min/mg.
For `CCS(=O)(=O)CCOc1cc(C)c(-c2cccc(CNc3ccc(CCC(=O)O)c(F)c3)c2)c(C)c1`, the Ki stood at 20 nM in data set [1] and 4.5 nM in [4]. The Activity in the data set on HepG2 [7] was -1%; with HepG2 [10], -0.9%. Besides, the EC50 in data set [2] is 99 nM. In addition, the viability at 24 h, 10 µM in [8] was found to be 79.8%. Also, the pH-dependent lipophilicity (logD) in data set [3] was 2.39. For the same molecule, the viability at 24 h, 30 µM in [9] turned out to be 45.7%. The microsomal CLint in data set [6] worked out at 2 µL/min/mg.
For the molecule `Cc1cc(OCC2(O)CCS(=O)(=O)CC2)cc(C)c1-c1cccc(COc2ccc(CCC(=O)O)c(F)c2)c1`, the figures for the inhibition constant (Ki) in [1] and in data set [4] were 19 nM and 8.2 nM, respectively. Further, the Activity with HepG2 [7] is on record as -0.2%; in the data set on HepG2 [10] it was 2.8%. In [2], the concentration for a half-maximal effect (EC50) was 15 nM. In addition, the viability at 24 h, 10 µM in [8] amounted to 88.6%. Also, the logD in [3] stood at 2.78. In addition, the viability at 24 h, 30 µM in [9] is 61.5%.
On to `Cc1cccc(Oc2cc(C)c(-c3cccc(COc4ccc(CCC(=O)O)c(F)c4)c3)c(C)c2)n1.Cl`, for which the Ki was 12 nM in data set [1] and 6.7 nM in data set [4]. Also, the Activity is reported as -0.4% in the data set with HepG2 [7] and 41.1% in the data set with HepG2 [10]. Moreover, the EC50 in data set [2] came to 31 nM. Moreover, the viability at 24 h, 10 µM in data set [8] was 56.7%. This molecule had a logD in [3] of 4.23. In addition, the viability at 24 h, 30 µM in data set [9] was determined as 47.5%.
In the case of `COc1cc(COc2ccc(CCC(=O)O)c(F)c2)cc(-c2c(C)cccc2C)c1`, the figures for the Ki in data set [1] and in data set [4] were 99 nM and 120 nM, respectively. Further, the logD in [3] was 4.16.
For `Cc1cc(OCCCN2CCCC2=O)cc(C)c1-c1cccc(COc2ccc(CCC(=O)O)c(F)c2)c1`, the inhibition constant Ki in data set [1] was 21 nM; in data set [4], 9.7 nM. The Activity in the data set with HepG2 [7] was 0.2%; in the data set on HepG2 [10], 20.3%. The EC50 in [2] amounted to 32 nM. For the same molecule, in [8], the viability at 24 h, 10 µM turned out to be 54.1%. Further, the logD in data set [3] worked out at 3.51. In addition, the microsomal CLint is 5 µL/min/mg in data set [5] and 7 µL/min/mg in data set [6]. In addition, the viability at 24 h, 30 µM in data set [9] is 30.3%.
